{"data": "Results pooled from the literature", "SIRT1": "NAD-dependent protein deacetylase sirtuin-1 (SIRT1, Homo sapiens, UniProt Q96EB6)", "XDH": "Xanthine dehydrogenase/oxidase (XDH, Bos taurus, UniProt P80457)", "SPHK2": "Sphingosine kinase 2 (SPHK2, Homo sapiens, UniProt Q9NRA0)", "Adra1b": "Alpha-1B adrenergic receptor (Adra1b, Rattus norvegicus, UniProt P15823)", "SLC7A5": "Large neutral amino acids transporter small subunit 1 (SLC7A5, Homo sapiens, UniProt Q01650)", "note": "Lines come from different studies, so protocols differ."}
{"SMILES": "CCCCCC1CC(O)c2cc(Cl)cc(Br)c2O1 (stereo not drawn)", "target": "SIRT1", "assay": "enzyme activity, inhibitor, fluorescence", "conditions": "200 µM", "inhibition [%]": -5.5}
{"SMILES": "OCCc1ccc(O)c(O)c1", "target": "XDH", "assay": "enzyme activity, inhibitor, absorbance", "conditions": "100 µg/mL", "inhibition [%]": 7.3}
{"SMILES": "N=C(N)N1CCC[C@H]1c1nc(-c2ccc(CCc3ccc(C(F)(F)F)cc3)c(C(F)(F)F)c2)no1", "target": "SPHK2", "assay": "enzyme activity, inhibitor, radiometric", "conditions": "0.3 µM", "inhibition [%]": 59}
{"SMILES": "CCCCCC1CC(=O)c2cc(C)cc(C)c2O1 (stereo not drawn)", "target": "SIRT1", "assay": "enzyme activity, inhibitor, fluorescence", "conditions": "200 µM", "inhibition [%]": 3.2}
{"SMILES": "O=C(Nc1ccc(S(=O)(=O)N2CCC(Cl)CC2)cc1)c1ccc([N+](=O)[O-])o1", "target": "Adra1b", "assay": "ligand displacement, radioligand", "conditions": "10 µM", "inhibition [%]": 13}
{"SMILES": "[H]/N=C(\\N)N1CCC[C@H]1c1nc(-c2ccc(OCCC=Cc3ccc(C(F)(F)F)cc3)c(C(F)(F)F)c2)no1", "target": "SPHK2", "assay": "enzyme activity, inhibitor, radiometric", "conditions": "0.3 µM", "inhibition [%]": 68}
{"SMILES": "O=Cc1ccc(O)cc1", "target": "XDH", "assay": "enzyme activity, inhibitor, absorbance", "conditions": "100 µg/mL", "inhibition [%]": 3.2}
{"SMILES": "CCCCCC1CC(=O)c2cc(Cl)cc(Br)c2O1 (stereo not drawn)", "target": "SIRT1", "assay": "enzyme activity, inhibitor, fluorescence", "conditions": "200 µM", "inhibition [%]": 6.2}
{"SMILES": "CCOCCOCCNC(=S)NCCCC[C@H](NS(C)(=O)=O)C(=O)N[C@H](C)C(=O)N[C@@H](CCCNC(=N)N)C(N)=O", "target": "SIRT1", "assay": "enzyme activity, inhibitor", "conditions": "100 µM", "inhibition [%]": 12}
{"SMILES": "Ic1cccc2cnccc12", "target": "Adra1b", "assay": "ligand displacement, radioligand", "conditions": "10 µM", "inhibition [%]": 7}
{"SMILES": "NC(CCOC(=O)c1ccccc1)C(=O)O (stereo not drawn)", "target": "SLC7A5", "assay": "transporter uptake, inhibitor, radiometric", "conditions": "200 µM", "inhibition [%]": 11}
{"SMILES": "O=C(CO)c1ccc(O)c(O)c1", "target": "XDH", "assay": "enzyme activity, inhibitor, absorbance", "conditions": "100 µg/mL", "inhibition [%]": 20}
{"SMILES": "CCCCC=CCOc1ccc(-c2noc([C@@H]3CCCN3C(=N)N)n2)cc1C(F)(F)F", "target": "SPHK2", "assay": "enzyme activity, inhibitor, radiometric", "conditions": "0.3 µM", "inhibition [%]": 39}
{"SMILES": "CCCCCC1CC(=O)c2cc(OC)ccc2O1 (stereo not drawn)", "target": "SIRT1", "assay": "enzyme activity, inhibitor, fluorescence", "conditions": "200 µM", "inhibition [%]": 10.3}
{"SMILES": "CC(=S)NCCCC[C@H](NC(=O)OCc1ccccc1)C(=O)N[C@@H](Cc1c[nH]c2ccccc12)C(=O)N[C@@H](CCCNC(=N)N)C(N)=O", "target": "SIRT1", "assay": "enzyme activity, inhibitor", "conditions": "1 µM", "inhibition [%]": 64}
{"SMILES": "CC(C)(C)C(=O)OCOP(=O)(Cc1ccccc1CP(=O)(OCOC(=O)C(C)(C)C)OCOC(=O)C(C)(C)C)OCOC(=O)C(C)(C)C", "target": "Signal transducer and activator of transcription 5B, SH2 (STAT5B, Homo sapiens, UniProt P51692)", "assay": "ligand displacement, FP", "conditions": "100 µM", "inhibition [%]": -1}
{"SMILES": "O=C1CC(CCNC(=S)NCCCC[C@H](NS(=O)(=O)c2cccc(F)c2)C(=O)N[C@@H](Cc2c[nH]c3ccccc23)C(=O)NC2CCC2)=NO1", "target": "SIRT1", "assay": "enzyme activity, inhibitor", "conditions": "10 µM", "inhibition [%]": 22}
{"SMILES": "CCCCc1ccc(CCc2ccc(-c3noc([C@@H]4CCCN4C(=N)N)n3)cc2C(F)(F)F)cc1", "target": "SPHK2", "assay": "enzyme activity, inhibitor, radiometric", "conditions": "0.3 µM", "inhibition [%]": 59}
{"SMILES": "CCOCCOCCOCCNC(=S)NCCCC[C@H](NS(C)(=O)=O)C(=O)N[C@H](C)C(=O)N[C@@H](CCCNC(=N)N)C(N)=O", "target": "SIRT1", "assay": "enzyme activity, inhibitor", "conditions": "100 µM", "inhibition [%]": 16}
{"SMILES": "CC(C)CCn1c(SCC(=O)Nc2ccccc2C(F)(F)F)nc2nccnc2c1=O", "target": "SPHK2", "assay": "enzyme activity, inhibitor", "conditions": "10 µM", "inhibition [%]": "< 20"}
{"SMILES": "NC(CCCNC(=O)c1ccccc1)C(=O)O (stereo not drawn)", "target": "SLC7A5", "assay": "transporter uptake, inhibitor, radiometric", "conditions": "200 µM", "inhibition [%]": 54}
